pIC50, pKi: −log10 of the molar value.
Legend:
[1] = target: T1, 5-hydroxytryptamine receptor 2C (Rattus norvegicus, UniProt P08909); experiment: Displacement of [3H]mesulergine from Sprague-Dawley rat brain cortex serotonin 5-HT2C receptor after 15 mins by liquid scintillation counting in presence of 5-HT2A blocker, spiperone; details: for pKi: read-out: Ki
T1 sequence (P08909 whole entry): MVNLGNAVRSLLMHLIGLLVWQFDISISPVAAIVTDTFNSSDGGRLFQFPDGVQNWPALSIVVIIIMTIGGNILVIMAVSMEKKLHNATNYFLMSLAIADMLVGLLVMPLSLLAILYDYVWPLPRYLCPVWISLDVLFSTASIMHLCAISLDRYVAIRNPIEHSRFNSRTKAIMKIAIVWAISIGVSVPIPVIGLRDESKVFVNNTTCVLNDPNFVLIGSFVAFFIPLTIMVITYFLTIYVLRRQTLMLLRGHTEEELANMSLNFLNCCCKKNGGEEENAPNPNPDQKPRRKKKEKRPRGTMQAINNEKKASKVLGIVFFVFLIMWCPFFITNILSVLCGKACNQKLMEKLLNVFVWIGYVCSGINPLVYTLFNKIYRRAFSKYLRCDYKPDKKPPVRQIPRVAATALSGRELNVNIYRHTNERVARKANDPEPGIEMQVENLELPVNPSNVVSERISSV
Method in brief: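 Male Sprague-Dawley rat frontal cortex membranes (Tris-HCl/EDTA/MgCl2 pH 7.4, ascorbate, pargyline). 100 nM spiperone in all tubes to block 5-HT2A sites. Mianserin defined nonspecific binding. 15 min at 37 °C, PEI-soaked glass fibre filtration. Six compound concentrations in triplicate. Ki by Cheng-Prusoff.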

[2] = target: T2, 5-hydroxytryptamine receptor 1A (Rattus norvegicus, UniProt P19327); experiment: Displacement of [3H]-8-OH-DPAT from Sprague-Dawley rat brain cortex serotonin 5-HT1A receptor after 30 mins by liquid scintillation counting; details: for pKi: read-out: Ki
T2 sequence (P19327 whole entry): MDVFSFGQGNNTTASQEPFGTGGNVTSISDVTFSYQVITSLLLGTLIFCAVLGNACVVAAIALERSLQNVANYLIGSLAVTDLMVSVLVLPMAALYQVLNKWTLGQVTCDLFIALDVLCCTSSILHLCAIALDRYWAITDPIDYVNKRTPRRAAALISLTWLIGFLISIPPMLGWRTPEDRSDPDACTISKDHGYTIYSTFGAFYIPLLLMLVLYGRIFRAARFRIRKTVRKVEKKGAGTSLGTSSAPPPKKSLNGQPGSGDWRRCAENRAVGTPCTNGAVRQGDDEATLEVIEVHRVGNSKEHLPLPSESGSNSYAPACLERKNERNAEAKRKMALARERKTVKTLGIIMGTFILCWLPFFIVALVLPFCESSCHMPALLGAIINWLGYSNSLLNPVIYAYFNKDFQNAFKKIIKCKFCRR
Method in brief: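 Male Sprague-Dawley rat (180-220 g) cerebral cortex homogenized in 50 mM Tris-HCl pH 7.7, spun 50,000 g. [3H]-8-OH-DPAT 0.1 nM final, 30 min at 37 °C, GF/B filtration. Test compounds in ethanol or 5% DMSO, six concentrations in triplicate. IC50 by curve fitting, Ki by Cheng-Prusoff using Scatchard-derived KD.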

[3] = target: 5-hydroxytryptamine receptor 2A (Rattus norvegicus, UniProt P14842); experiment: Displacement of [3H]ketanserin from Sprague-Dawley rat brain cortex serotonin 5-HT2A receptor after 15 mins by liquid scintillation counting; details: for pKi: read-out: Ki
5-hydroxytryptamine receptor 2A, sequence (P14842 whole entry): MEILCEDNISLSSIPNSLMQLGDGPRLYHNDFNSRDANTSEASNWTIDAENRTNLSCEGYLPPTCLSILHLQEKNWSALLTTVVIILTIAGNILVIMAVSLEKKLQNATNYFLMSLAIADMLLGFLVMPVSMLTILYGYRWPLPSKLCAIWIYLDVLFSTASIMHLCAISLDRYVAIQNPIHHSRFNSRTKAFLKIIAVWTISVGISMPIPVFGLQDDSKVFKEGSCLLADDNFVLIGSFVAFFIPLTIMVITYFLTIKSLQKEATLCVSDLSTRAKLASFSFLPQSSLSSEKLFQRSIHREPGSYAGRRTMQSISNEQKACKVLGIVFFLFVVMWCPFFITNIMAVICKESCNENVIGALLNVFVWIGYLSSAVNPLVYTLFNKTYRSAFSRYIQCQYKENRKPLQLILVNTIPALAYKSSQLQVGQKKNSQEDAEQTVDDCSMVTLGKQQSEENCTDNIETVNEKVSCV
Method in brief: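 Male Sprague-Dawley rat frontal cortex membranes in 50 mM Tris-HCl, 0.5 mM EDTA, 10 mM MgCl2 pH 7.4, with 0.1% ascorbate and pargyline. 0.4 nM [3H]ketanserin, 5 mg wet tissue, 15 min at 37 °C. Filtered on PEI-soaked glass fibre. Six compound concentrations in triplicate. IC50 converted to Ki by Cheng-Prusoff.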

D(2) dopamine receptor = D(2) dopamine receptor (Rattus norvegicus, UniProt P61169); experiment: Displacement of [3H]spiperone from rat corpora striatum dopamine D2 receptor after 15 mins by liquid scintillation counting; details: for pKi: read-out: Ki
D(2) dopamine receptor, sequence (P61169 whole entry): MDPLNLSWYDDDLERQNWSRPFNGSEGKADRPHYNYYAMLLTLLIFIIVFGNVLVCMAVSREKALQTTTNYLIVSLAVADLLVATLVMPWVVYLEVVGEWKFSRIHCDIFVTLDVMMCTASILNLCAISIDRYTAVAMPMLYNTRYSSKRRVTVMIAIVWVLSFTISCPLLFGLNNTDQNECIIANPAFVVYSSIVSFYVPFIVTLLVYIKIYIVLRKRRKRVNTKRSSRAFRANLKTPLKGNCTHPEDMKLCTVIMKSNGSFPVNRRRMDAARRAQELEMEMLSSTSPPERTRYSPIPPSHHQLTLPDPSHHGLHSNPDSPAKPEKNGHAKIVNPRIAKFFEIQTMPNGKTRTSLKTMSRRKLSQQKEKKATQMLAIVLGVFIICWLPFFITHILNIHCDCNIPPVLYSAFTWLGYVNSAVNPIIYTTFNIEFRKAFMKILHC
Method in brief: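 Corpora striata membranes in Tris-HCl buffer containing NaCl, KCl, CaCl2, MgCl2, ascorbic acid and pargyline. [3H]spiperone 0.4 nM final, 3 mg fresh tissue, incubated 15 min at 37 °C. GF/B filtration, scintillation counting. Six concentrations in triplicate. IC50 converted to Ki via Cheng-Prusoff.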

D(1A) dopamine receptor = D(1A) dopamine receptor (Rattus norvegicus, UniProt P18901); experiment: Displacement of [3H]SCH-23390 from rat corpora striatum dopamine D1 receptor after 15 mins by liquid scintillation counting; details: for pKi: read-out: Ki
D(1A) dopamine receptor, sequence (P18901 whole entry): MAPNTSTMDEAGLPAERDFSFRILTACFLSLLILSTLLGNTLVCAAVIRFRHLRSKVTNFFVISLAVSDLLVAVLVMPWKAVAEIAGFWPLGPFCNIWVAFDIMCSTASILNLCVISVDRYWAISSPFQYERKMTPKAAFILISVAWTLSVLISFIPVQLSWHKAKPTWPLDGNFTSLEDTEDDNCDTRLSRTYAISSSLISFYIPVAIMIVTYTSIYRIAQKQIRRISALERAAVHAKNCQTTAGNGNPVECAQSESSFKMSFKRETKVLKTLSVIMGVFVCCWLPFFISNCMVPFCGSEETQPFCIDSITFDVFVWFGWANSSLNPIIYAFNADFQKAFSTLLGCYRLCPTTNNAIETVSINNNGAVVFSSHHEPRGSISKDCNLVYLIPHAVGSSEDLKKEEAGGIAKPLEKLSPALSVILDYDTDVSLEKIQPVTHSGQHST
Method in brief: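 Rat corpora striata homogenized in 50 mM Tris-HCl pH 7.7, spun twice at 50,000 g. Resuspended in Tris-HCl with NaCl, KCl, CaCl2, MgCl2, ascorbic acid and pargyline. 0.4 nM [3H]SCH-23390 final, 3 mg fresh tissue, 15 min at 37 °C. Nonspecific binding with piflutixol. Ki by Cheng-Prusoff from triplicate six-point curves.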

[4] = target: T3, Adrenergic receptor alpha-1 (Rattus norvegicus, UniProt P15823+P23944+P43140); experiment: Displacement of [3H]prazosin from rat brain cortex adrenergic alpha1 receptor after 30 mins by liquid scintillation counting
T3 sequence (P15823 whole entry): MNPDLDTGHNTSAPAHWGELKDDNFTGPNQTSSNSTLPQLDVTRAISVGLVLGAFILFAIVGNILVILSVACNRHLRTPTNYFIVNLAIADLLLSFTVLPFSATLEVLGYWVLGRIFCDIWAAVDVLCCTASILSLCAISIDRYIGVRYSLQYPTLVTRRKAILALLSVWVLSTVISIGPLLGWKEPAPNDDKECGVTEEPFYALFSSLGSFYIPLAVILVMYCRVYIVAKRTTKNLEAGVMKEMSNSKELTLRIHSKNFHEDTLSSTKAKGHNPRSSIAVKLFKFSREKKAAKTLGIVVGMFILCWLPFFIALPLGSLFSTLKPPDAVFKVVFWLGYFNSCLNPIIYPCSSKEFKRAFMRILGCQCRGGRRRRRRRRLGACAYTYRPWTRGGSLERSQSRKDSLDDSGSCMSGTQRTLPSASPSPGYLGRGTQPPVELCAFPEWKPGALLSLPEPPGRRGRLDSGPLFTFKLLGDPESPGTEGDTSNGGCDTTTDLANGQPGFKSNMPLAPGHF
T3 sequence (P23944 whole entry): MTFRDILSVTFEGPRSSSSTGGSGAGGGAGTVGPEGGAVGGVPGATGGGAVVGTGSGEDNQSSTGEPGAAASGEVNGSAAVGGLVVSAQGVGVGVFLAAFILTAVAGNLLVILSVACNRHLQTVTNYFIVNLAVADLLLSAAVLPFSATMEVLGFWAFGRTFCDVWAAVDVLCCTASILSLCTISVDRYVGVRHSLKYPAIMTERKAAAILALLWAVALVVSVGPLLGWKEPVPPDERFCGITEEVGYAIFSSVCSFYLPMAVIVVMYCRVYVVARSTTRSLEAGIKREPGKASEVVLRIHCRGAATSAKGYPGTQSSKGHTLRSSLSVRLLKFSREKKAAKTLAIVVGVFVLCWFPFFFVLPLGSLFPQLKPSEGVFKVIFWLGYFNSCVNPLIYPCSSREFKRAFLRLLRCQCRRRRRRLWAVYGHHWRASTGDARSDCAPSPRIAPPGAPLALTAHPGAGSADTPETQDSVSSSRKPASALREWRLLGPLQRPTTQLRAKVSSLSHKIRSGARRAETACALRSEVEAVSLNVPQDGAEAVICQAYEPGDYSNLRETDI
T3 sequence (P43140 whole entry): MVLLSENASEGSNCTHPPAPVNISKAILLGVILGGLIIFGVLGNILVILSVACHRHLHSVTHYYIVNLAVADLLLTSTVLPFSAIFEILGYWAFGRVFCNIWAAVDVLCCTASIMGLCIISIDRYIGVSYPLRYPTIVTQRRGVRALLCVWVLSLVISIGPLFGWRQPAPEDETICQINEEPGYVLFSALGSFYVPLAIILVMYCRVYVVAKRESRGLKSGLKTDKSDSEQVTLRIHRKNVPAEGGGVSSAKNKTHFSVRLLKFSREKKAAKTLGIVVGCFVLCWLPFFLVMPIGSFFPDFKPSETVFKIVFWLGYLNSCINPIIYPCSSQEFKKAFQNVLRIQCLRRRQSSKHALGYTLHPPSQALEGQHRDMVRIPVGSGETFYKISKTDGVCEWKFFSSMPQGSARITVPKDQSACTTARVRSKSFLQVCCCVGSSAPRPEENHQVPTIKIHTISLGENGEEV
Method in brief: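 Brain cortex homogenized in 50 mM Tris-HCl pH 7.2, spun twice at 50,000 g, resuspended in Tris-HCl pH 7.4. 0.4 nM [3H]prazosin final, 10 mg fresh tissue, 30 min at 25 °C. Nonspecific binding with phentolamine. GF/B filtration. Ki by Cheng-Prusoff from six-point triplicate curves.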

[5] = target: T4, Adrenergic receptor alpha-2 (Rattus norvegicus, UniProt P22086+P19328+P22909); experiment: Displacement of [3H]yohimbine from rat brain cortex adrenergic alpha2 receptor after 30 mins by liquid scintillation counting
T4 sequence (P22086 whole entry): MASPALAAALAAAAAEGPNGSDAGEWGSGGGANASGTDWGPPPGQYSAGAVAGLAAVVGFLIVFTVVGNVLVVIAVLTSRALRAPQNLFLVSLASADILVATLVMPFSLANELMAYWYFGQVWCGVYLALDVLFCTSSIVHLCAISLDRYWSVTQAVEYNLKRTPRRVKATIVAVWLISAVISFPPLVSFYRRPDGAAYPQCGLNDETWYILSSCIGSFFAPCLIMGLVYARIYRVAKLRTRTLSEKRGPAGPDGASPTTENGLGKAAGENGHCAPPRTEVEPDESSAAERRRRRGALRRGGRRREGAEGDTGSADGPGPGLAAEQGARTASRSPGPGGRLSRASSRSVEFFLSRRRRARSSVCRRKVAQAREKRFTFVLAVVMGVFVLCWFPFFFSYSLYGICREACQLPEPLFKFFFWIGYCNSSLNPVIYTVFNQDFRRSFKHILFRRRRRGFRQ
T4 sequence (P19328 whole entry): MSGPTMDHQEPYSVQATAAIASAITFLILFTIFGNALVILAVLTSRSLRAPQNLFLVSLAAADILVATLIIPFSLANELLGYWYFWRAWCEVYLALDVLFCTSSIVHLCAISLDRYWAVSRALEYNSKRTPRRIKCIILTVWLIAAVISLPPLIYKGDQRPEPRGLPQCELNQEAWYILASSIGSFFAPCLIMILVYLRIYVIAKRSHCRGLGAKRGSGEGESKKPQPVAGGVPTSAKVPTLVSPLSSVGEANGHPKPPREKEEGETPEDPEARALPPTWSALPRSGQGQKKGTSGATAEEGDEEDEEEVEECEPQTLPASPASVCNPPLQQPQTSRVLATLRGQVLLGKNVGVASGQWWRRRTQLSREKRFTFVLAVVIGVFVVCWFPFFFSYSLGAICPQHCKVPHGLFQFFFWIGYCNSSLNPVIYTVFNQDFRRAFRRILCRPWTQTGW
T4 sequence (P22909 whole entry): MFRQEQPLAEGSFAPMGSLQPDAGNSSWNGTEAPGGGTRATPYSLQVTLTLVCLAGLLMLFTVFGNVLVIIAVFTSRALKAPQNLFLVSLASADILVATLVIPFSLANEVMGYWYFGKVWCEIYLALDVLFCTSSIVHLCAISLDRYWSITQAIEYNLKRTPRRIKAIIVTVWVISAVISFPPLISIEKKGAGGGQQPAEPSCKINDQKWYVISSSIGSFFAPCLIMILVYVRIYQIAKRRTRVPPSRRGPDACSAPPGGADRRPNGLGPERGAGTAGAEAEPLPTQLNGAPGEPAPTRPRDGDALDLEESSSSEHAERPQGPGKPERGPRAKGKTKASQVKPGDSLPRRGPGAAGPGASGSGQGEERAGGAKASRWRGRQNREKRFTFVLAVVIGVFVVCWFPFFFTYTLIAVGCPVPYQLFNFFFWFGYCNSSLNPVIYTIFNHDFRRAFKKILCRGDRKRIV
Method in brief: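 Cortex homogenized in 5 mM Tris-HCl, 5 mM EDTA pH 7.3, spun three times at 50,000 g, resuspended in 50 mM Tris-HCl, 0.5 mM EDTA pH 7.5. [3H]yohimbine 1 nM final, 10 mg fresh tissue, 30 min at 25 °C. Phentolamine defined nonspecific binding. Ki by Cheng-Prusoff.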

| Compound | pKi [1] | Ki [2] | Ki [3] | pKi [2] | pKi [3] | Ki [1] | also measured |
| --- | --- | --- | --- | --- | --- | --- | --- |
| CCOCCN1CCN(CCCN/C(=N\C#N)c2ccccn2)CC1 | 6.22 | Not Active | Not Active |  |  |  |  |
| N#CNC(=NCCCN1CCN(c2cccc(Cl)c2)CC1)c1ccccn1 | 8.48 |  |  | 8.18 | 12.73 |  | pIC50 [3]: 12.60; pKi (D(2) dopamine receptor): < 5.00; pKi (D(1A) dopamine receptor): < 5.00 |
| N#C/N=C(\NCCCN1CCN(c2ccccc2C#N)CC1)c1ccccn1 | 7.54 |  |  | < 5.00 | 6.04 |  |  |
| COc1ccc(N2CCN(CCCN/C(=N\C#N)c3ccccn3)CC2)cc1 |  |  |  | 10.07 | < 5.00 | Not Active | Ki [4]: > 10000 nM; pKi (D(2) dopamine receptor): < 5.00; pKi (D(1A) dopamine receptor): < 5.00 |
| COCCN1CCN(CCCN/C(=N\C#N)c2ccccn2)CC1 | 6.41 | Not Active | Not Active |  |  |  |  |
| N#C/N=C(\NCCCN1CCN(Cc2ccc3c(c2)OCO3)CC1)c1ccccn1 |  |  |  | < 5.00 | 7.29 | Not Active | Ki [5]: 964 nM; Ki (D(2) dopamine receptor): Not Active; Ki (D(1A) dopamine receptor): Not Active |
| N#C/N=C(\NCCCN1CCN(c2ccccc2Cl)CC1)c1ccccn1 |  |  |  | 6.77 | 7.57 | Not Active |  |
| C=CCN1CCN(CCCN/C(=N\C#N)c2ccccn2)CC1 | < 5.00 | Not Active | Not Active |  |  |  |  |
